Laboratory results: ChEMBL document CHEMBL4765413, “Discovery of novel anti-angiogenesis agents. Part 11: Development of PROTACs based on active molecules with potency of promoting vascular normalization” (Eur J Med Chem, 2020)

Assays:
EA.hy 926 = assay: Antiangiogenic activity in human EA.hy 926 cells measured after 24 hrs by MTT assay; settings: EA.hy 926, 24 h
[1] = molecular target: Vascular endothelial growth factor receptor 2 (Homo sapiens, UniProt P35968); assay: Inhibition of recombinant human N-terminal GST-tagged VEGFR2 (789 to end residues) expressed in baculovirus infected Sf9 insect cells using Poly (4:1 Glu, Tyr) as substrate incubated for 1 hr by ADP-Glo luminescent assay
Chain of Vascular endothelial growth factor receptor 2 (P35968 whole entry): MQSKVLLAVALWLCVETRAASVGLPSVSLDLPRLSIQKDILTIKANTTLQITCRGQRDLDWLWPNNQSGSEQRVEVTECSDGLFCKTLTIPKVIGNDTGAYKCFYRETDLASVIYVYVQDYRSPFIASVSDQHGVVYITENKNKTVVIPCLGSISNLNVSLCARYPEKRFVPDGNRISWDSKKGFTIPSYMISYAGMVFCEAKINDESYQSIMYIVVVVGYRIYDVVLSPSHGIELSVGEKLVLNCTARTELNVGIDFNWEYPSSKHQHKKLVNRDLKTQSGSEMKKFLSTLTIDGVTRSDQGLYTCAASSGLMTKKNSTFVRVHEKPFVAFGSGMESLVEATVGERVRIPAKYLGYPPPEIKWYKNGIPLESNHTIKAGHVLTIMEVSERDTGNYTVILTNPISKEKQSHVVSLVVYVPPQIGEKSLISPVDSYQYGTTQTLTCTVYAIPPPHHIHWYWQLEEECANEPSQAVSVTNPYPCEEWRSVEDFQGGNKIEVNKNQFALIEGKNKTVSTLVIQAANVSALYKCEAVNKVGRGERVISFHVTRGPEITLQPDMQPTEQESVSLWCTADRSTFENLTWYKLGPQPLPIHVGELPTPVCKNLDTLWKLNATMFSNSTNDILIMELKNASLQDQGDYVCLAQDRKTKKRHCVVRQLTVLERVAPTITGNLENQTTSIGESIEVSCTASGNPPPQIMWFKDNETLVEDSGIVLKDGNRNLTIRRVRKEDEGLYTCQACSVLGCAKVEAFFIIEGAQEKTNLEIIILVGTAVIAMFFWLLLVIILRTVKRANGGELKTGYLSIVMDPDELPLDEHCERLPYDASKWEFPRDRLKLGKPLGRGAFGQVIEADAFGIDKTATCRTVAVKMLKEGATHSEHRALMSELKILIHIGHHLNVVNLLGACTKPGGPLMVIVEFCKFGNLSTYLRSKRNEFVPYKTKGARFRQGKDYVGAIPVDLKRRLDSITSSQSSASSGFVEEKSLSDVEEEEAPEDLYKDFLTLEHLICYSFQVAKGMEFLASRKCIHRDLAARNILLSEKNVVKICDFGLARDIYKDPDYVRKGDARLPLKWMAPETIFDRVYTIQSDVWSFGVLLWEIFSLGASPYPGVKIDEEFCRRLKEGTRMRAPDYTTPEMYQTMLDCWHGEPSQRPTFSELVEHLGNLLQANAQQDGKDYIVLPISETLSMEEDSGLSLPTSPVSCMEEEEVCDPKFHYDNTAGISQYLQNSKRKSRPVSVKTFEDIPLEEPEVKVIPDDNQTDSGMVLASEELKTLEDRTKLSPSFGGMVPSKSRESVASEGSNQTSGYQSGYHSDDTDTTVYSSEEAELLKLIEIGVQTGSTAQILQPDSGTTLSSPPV

HEK293 = assay: Cytotoxicity against HEK293 cells measured after 24 hrs by MTT assay; format: cell-based; settings: human, hek293, 24 h
[2] = molecular target: von Hippel-Lindau disease tumor suppressor/Vascular endothelial growth factor receptor 2 (Homo sapiens) (UniProt P35968+P40337); assay: Protac activity at VHL/VEGFR2 in human EA.hy 926 cells assessed as induction of VEGFR2 degradation at 80 uM measured after 72 hrs by Western blot analysis relative to control; format: cell-based
Chain of von Hippel-Lindau disease tumor suppressor/Vascular endothelial growth factor receptor 2 (Homo sapiens) (P35968 20-1356 limits assumed): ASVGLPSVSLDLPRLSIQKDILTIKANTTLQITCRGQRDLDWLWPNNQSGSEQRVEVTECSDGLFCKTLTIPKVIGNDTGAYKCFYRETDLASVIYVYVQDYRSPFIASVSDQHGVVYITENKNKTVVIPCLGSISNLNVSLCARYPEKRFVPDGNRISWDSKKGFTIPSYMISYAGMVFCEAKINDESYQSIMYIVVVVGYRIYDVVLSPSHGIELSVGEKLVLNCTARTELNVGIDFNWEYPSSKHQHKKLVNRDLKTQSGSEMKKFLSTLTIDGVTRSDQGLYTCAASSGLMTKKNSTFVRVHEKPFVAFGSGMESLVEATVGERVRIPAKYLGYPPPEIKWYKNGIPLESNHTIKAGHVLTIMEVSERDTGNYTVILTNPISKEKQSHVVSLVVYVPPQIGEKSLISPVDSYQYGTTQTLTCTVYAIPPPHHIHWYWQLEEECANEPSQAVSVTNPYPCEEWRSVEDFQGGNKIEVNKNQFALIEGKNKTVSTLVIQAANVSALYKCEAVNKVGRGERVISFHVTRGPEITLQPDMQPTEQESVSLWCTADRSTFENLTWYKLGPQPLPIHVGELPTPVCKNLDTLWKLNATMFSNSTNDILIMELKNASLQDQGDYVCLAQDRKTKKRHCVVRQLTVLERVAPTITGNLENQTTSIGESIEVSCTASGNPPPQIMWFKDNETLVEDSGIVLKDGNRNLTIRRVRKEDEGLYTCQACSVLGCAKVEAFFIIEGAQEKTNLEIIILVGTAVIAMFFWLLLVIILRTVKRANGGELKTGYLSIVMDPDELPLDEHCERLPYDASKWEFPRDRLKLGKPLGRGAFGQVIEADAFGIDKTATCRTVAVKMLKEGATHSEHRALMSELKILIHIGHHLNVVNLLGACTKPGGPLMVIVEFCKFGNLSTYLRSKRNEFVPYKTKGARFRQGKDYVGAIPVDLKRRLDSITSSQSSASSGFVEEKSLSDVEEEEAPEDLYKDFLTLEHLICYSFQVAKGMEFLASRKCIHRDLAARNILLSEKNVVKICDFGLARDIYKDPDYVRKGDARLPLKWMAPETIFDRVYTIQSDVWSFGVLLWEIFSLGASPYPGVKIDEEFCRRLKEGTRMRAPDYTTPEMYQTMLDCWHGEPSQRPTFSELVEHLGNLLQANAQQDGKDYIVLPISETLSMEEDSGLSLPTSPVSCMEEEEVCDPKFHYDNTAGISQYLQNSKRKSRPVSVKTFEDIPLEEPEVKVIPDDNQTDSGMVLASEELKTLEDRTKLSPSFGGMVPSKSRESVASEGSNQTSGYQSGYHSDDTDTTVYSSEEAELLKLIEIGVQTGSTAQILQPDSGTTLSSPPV
Chain of von Hippel-Lindau disease tumor suppressor/Vascular endothelial growth factor receptor 2 (Homo sapiens) (P40337 whole entry partner): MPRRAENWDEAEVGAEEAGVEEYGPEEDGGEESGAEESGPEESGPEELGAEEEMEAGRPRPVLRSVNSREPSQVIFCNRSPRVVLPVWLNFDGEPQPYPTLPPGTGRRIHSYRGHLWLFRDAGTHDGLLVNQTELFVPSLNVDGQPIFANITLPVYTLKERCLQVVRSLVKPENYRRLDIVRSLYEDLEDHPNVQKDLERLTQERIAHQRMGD
Outline: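 EA.hy926 cells were exposed to DMSO vehicle or test compound, then lysed in SDS sample buffer and normalized by BCA protein assay. Equal protein amounts were run on SDS-PAGE and transferred to PVDF. Membranes were blocked in 5% milk/TBS-Tween and probed with anti-VEGFR-2 (1:500), with GAPDH (1:10000) as loading control. Detection used HRP secondary and ECL, with densitometric quantification.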

| IC50 [1] [µM] | Activity [2] [%] | Structure (SMILES) | IC50 (EA.hy 926) [µM] | Activity (HEK293) |
| --- | --- | --- | --- | --- |
|  |  | Cc1ccc(F)c(NC(=O)Nc2ccc(-c3cccc4[nH]nc(N)c34)cc2)c1 [LINIFANIB] | 2.48 |  |
| > 1 |  | Cc1ncsc1-c1ccc(CNC(=O)[C@@H]2C[C@@H](O)CN2C(=O)[C@@H](NC(=O)CCCCCCCCCCCCCCC(=O)n2nc(N)c3c(-c4cccc(NC(=O)Nc5cccc(C(C)C)c5)c4)cccc32)C(C)(C)C)cc1 | > 100 | Non-Toxic |
| 0.208 | 70 | Cc1ncsc1-c1ccc(CNC(=O)[C@@H]2C[C@@H](O)CN2C(=O)[C@@H](NC(=O)CCCCCCCCCCC(=O)n2nc(N)c3c(-c4cccc(NC(=O)Nc5cccc(C(C)C)c5)c4)cccc32)C(C)(C)C)cc1 | 32.8 | Non-Toxic |
| > 1 |  | Cc1ccc(F)c(NC(=O)Nc2ccc(-c3cccc4c3c(N)nn4C(=O)CCCCCC(=O)N[C@H](C(=O)N3C[C@H](O)C[C@H]3C(=O)NCc3ccc(-c4scnc4C)cc3)C(C)(C)C)cc2)c1 | 133 | Non-Toxic |
